Eleven compounds from PMC6522656 (Heliyon, 2019) can be followed below.

SMILES strings stand for the structures.

One data set has as its system HT-29 cancer cells. The data set is described as follows: MTT cytotoxicity assay, HT-29. The class given is cell-based. The following applies: Homo sapiens, HT-29, 72 h, read-out: IC50 HT-29 Colon. A digest of the protocol: (§1)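 Cells grown as monolayers in DMEM with 4.5 g glucose, 10% FBS and 1% penicillin/streptomycin. Seeded cells exposed for 72 h to several concentrations of test compound (0.1–100 μM), then given MTT for 4 h. Formazan dissolved in DMSO; absorbance read at 570 nm. IC50 taken as the mean of three independent experiments in triplicate; 100 μM cut-off.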
In general terms: Tetrazolium dyes change colour on reduction, which living cells bring about.

A further data set relates to DU-145 cells. The data set is described as follows: MTT cytotoxicity assay, DU-145. In kind it is cell-based. To be noted: Homo sapiens, DU-145, 72 h, read-out: IC50 DU-145 Prostate. The procedure, abridged: as §1
A further data set relates to HCT-116. The data set is described as follows: MTT cytotoxicity assay, HCT-116. The class given is cell-based. To be noted: Homo sapiens, HCT-116, 72 h, read-out: IC50 HCT-116 Colon. A digest of the protocol:
as §1

In the next data set the test system is HEK293/pcDNA3.1. The data set is described as follows: MTT cytotoxicity assay, HEK293/pcDNA3.1. The class given is cell-based, human. The following applies: for IC50: Homo sapiens, HEK293, 72 h, read-out: IC50 HEK293/pcDNA.3.1 Normal; for significant cytotoxicity in human embryonic kidney cells: at a concentration of less than 50 μM. The procedure, abridged: as §1

The subject of data set [1] is mouse fibroblast (NIH/3T3). The data set is described as follows: MTT cytotoxicity assay, NIH/3T3. The class given is cell-based. The following applies: NIH3T3, 72 h, read-out: IC50 3T3 Normal. A digest of the protocol:
as §1

Data set [2] has as its system A2780 cells. Description: Annexin V based apoptosis assay. The class given is cell-based. To be noted: 24 h; for Q1 (flow cytometry quadrant): control Q1 94.1%; for Q2 (flow cytometry quadrant, apoptosis): control Q2 5.87 %. (In general: In flow cytometry, cells or beads pass a laser one at a time.)
The subject of data set [3] is A2780 cells. Description: Nuclear condensation-based apoptosis assay. To be noted: 5, 10, or 20 μM at 24 and 48 h. In kind it is cell-based.
Data set [4] has as its system A2780 cells. The data set is described as follows: Colony formation assay. In kind it is cell-based. To be noted: 10 or 20 μM, incubated 24 hrs, colonies over 2 weeks. The procedure, abridged: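 A2780 cells exposed to vehicle (0 μM) or test compound (10 or 20 μM) for 24 h, then reseeded at very low density in six-well plates and grown 2 weeks. Colonies fixed, stained and counted under a microscope; colony formation rate calculated. Repeated independently in triplicate.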

As for `COc1ccc2nc(Cl)c(C=C3C(=O)Nc4ccccc43)cc2c1` [LM04, 3-((2-chloro-6-methoxyquinolin-3-yl)methylene)indolin-2-one], the IC50 with HT-29 cancer cells is above 100 µM; in the data set with DU-145 cells it was 47.2 µM; in the data set with HCT-116, 60.9 µM; in the data set with HEK293/pcDNA3.1 it was 39.9 µM; in data set [1], above 100 µM. The “significant cytotoxicity in human embryonic kidney cells” value in the data set with HEK293/pcDNA3.1 was “produced significant cytotoxicity”.

Take `COc1ccc2cc(C=C3C(=O)Nc4ccccc43)c(Cl)nc2c1` [LM05, 3-((2-chloro-7-methoxyquinolin-3-yl)methylene)indolin-2-one]: the IC50 with HT-29 cancer cells was above 100 µM; in the data set with DU-145 cells it was above 100 µM; in the data set on HCT-116, 56.2 µM; with HEK293/pcDNA3.1 it was above 100 µM; in data set [1] it was above 100 µM.

`O=C1Nc2ccccc2C1=Cc1cc2ccc(Cl)cc2nc1Cl` [LM09, 3-((2,7-dichloroquinolin-3-yl)methylene)indolin-2-one]: the IC50 in the data set with HT-29 cancer cells was above 100 µM; in the data set with DU-145 cells, 54.9 µM; in the data set on HCT-116, 75.2 µM; in the data set on HEK293/pcDNA3.1, 63.2 µM; in data set [1], above 100 µM.

As to `Cc1ccc2nc(Cl)c(C=C3C(=O)Nc4ccccc43)cc2c1` [LM02, 3-((2-chloro-6-methylquinolin-3-yl)methylene)indolin-2-one], the IC50 was above 100 µM in the data set on HT-29 cancer cells; above 100 µM in the data set with DU-145 cells; 52.1 µM with HCT-116; 73.4 µM in the data set with HEK293/pcDNA3.1; above 100 µM in data set [1].

As for `COc1cccc2cc(C=C3C(=O)Nc4ccccc43)c(Cl)nc12` [LM07, 3-((2-chloro-8-methoxyquinolin-3-yl)methylene)indolin-2-one], the IC50 in the data set with HT-29 cancer cells was above 100 µM; in the data set with DU-145 cells it was 11 µM; in the data set with HCT-116 it was above 100 µM; with HEK293/pcDNA3.1, 80.8 µM; in data set [1], above 100 µM.

For the compound `O=C1Nc2ccccc2C1=Cc1cc2ccc3ccccc3c2nc1Cl` [LM11, 3-((2-chlorobenzo[h]quinolin-3-yl)methylene)indolin-2-one], the IC50 in the data set on HT-29 cancer cells is above 100 µM; in the data set on DU-145 cells it was 95.7 µM; in the data set with HCT-116 it was above 100 µM; in the data set with HEK293/pcDNA3.1, 75.3 µM; in data set [1], above 100 µM.

As to `Cc1cc2cc(C=C3C(=O)Nc4ccccc43)c(Cl)nc2cc1C` [LM03, 3-((2-chloro-6,7-dimethylquinolin-3-yl)methylene)indolin-2-one], the IC50 with HT-29 cancer cells was above 100 µM; with DU-145 cells, above 100 µM; in the data set with HCT-116 it was above 100 µM; in the data set with HEK293/pcDNA3.1, 97.4 µM; in data set [1], above 100 µM.

With `O=C1Nc2ccccc2C1=Cc1cc2cc(Br)ccc2nc1Cl` [LM10, 3-((6-bromo-2-chloroquinolin-3-yl)methylene)indolin-2-one], the IC50 was above 100 µM in the data set on HT-29 cancer cells; above 100 µM with DU-145 cells; 41.3 µM in the data set on HCT-116; 50.5 µM in the data set with HEK293/pcDNA3.1; above 100 µM in data set [1]. In addition, the “significant cytotoxicity in human embryonic kidney cells” value with HEK293/pcDNA3.1 was “produced significant cytotoxicity”.

`O=C1Nc2ccccc2C1=Cc1cc2cc(Cl)ccc2nc1Cl` [LM08, 3-((2,6-dichloroquinolin-3-yl)methylene)indolin-2-one]: the IC50 in the data set with HT-29 cancer cells was above 100 µM; with DU-145 cells it was 91.2 µM; in the data set with HCT-116, 77.8 µM; in the data set on HEK293/pcDNA3.1, 64.3 µM; in data set [1], above 100 µM. Moreover, the “Q1 (flow cytometry quadrant)” value in the data set with A2780 cells [2] (10 μM) turned out to be 64.8%; in the data set with A2780 cells [2] (20 μM) it was 61.5%. The “Q2 (flow cytometry quadrant, apoptosis)” value in the data set with A2780 cells [2] (10 μM) was 34.6%; with A2780 cells [2] (20 μM), 36.9%. Further, the “nuclear morphology of A2780 cells (DAPI staining)” value in the data set with A2780 cells [3] is on record as “nuclear condensation”. Besides, the “colony formation of A2780 cells” value in the data set with A2780 cells [4] is listed as “significantly inhibited”.

Regarding `COc1cc2cc(C=C3C(=O)Nc4ccccc43)c(Cl)nc2cc1OC` [LM06, 3-((2-chloro-6,7-dimethoxyquinolin-3-yl)methylene)indolin-2-one], the IC50 was above 100 µM with HT-29 cancer cells; above 100 µM in the data set with DU-145 cells; 75 µM in the data set with HCT-116; above 100 µM in the data set with HEK293/pcDNA3.1; above 100 µM in data set [1].

In the case of `O=C1Nc2ccccc2C1=Cc1cc2ccccc2nc1Cl` [LM01, 3-((2-chloroquinolin-3-yl)methylene)indolin-2-one], the IC50 is above 100 µM in the data set with HT-29 cancer cells; 77.5 µM in the data set on DU-145 cells; above 100 µM in the data set with HCT-116; 64.5 µM with HEK293/pcDNA3.1; above 100 µM in data set [1].
